Paper PMC7485944 (Clinical and Translational Science, 2020)
Values joined by “and” are separate entries in the source; they are usually repeats but may differ in a detail not shown here. Identical values can stand only once. Like-named read-outs stand apart in the source and are kept apart here. Each block holds one compound with its values, some of them ahead of it.

Key:
[1] = tested on: MRP2; conditions: in vitro; ref Idorsia Pharmaceuticals, data on file; cited from earlier work
[2] = tested on: platelet inhibition; conditions: single s.c. doses of 8 and 16 mg, postdose; cited from earlier work
[3] = cited from earlier work
[4] = assay type: in vivo, human
Summary of the method: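 Same crossover dosing (saline or 600 mg inhibitor i.v. over 30 min, then 4 mg s.c. fasting). Plasma was sampled from 5 min to 36 h post-dose and stored at −25°C. Quantification used validated LC-MS/MS (LLOQ 1.00 ng/mL; linear 1.00–2,000 ng/mL). Noncompartmental analysis: AUC0–t by linear trapezoidal rule; AUC0–∞ adds Ct/λz; CL/F = Dose/AUC0–∞. Treatment effect given as geometric mean ratios with 90% CI.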

[5] = tested on: OATP1B3; conditions: in vitro; ref Idorsia Pharmaceuticals, data on file; cited from earlier work
[6] = cited from earlier work; remark: listed apart in the source
[7] = ref Idorsia Pharmaceuticals, data on file; cited from earlier work
[8] = tested on: OATP1B1; conditions: in vitro; ref Idorsia Pharmaceuticals, data on file; cited from earlier work
[9] = cited from earlier work; remark: listed apart in the source
[10] = Safety and tolerability evaluation of study treatments in healthy subjects; assay type: in vivo, human; conditions: for Number of AEs reported: 14 subjects
Summary of the method: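 Randomized, double-blind, two-period crossover in healthy adults with a 7–10 day washout. Each period gave 100 mL saline or 600 mg OATP inhibitor i.v. over 30 min, with bags and lines covered. This was followed by 4 mg test compound s.c. in the thigh under fasting. Monitoring throughout covered AEs, serious AEs, physical exam, vital signs, 12-lead ECG, body weight, clinical chemistry, hematology and coagulation.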

[11] = tested on: OATP1B3; conditions: following a single 600 mg dose; cited from earlier work
[12] = tested on: OATP1B1; conditions: following a single 600 mg dose; cited from earlier work
[13] = tested on: OATP2B1; conditions: cited from earlier work
[14] = 600 mg rifampin i.v. before 4 mg selatogrel s.c.
[15] = Treatment A: placebo + 4 mg selatogrel s.c., n = 13
[16] = Treatment B: 600 mg rifampin i.v. + 4 mg selatogrel s.c., n = 13
[17] = treatment B (rifampin) / A (placebo), n = 13

Decrease of CL/F with rifampin [4, 14]: ~ 30%
Decrease of Vd/F with rifampin [4, 14]: ~ 30%
Increase of AUC0–t with rifampin compared with placebo [4, 14]: 44%
Increase of AUC0–∞ with rifampin compared with placebo [4, 14]: 43% and ~40%
Increase of Cmax with rifampin compared with placebo [4, 14]: 19% and ~ 20%
AUC0–t, geometric mean [4, 15]: 273.7 ng·h/mL
AUC0–∞, geometric mean [4, 15]: 279.8 ng·h/mL
CL/F, geometric mean [4, 15]: 14.3 L/h
AUC0–t, geometric mean [4, 16]: 392.6 ng·h/mL
AUC0–∞, geometric mean [4, 16]: 398.7 ng·h/mL
CL/F, geometric mean [4, 16]: 10.0 L/h
AUC0–t, geometric mean ratio B/A [4, 17]: 1.44
AUC0–∞, geometric mean ratio B/A [4, 17]: 1.43
CL/F, geometric mean ratio B/A [4, 17]: 0.70
Cmax, geometric mean ratio B/A [4, 17]: 1.19
Vd/F, geometric mean ratio B/A [4, 17]: 0.68
t 1/2, geometric mean ratio B/A [4, 17]: 0.97
SMILES: CCCCOC(=O)N1CCN(C(=O)[C@H](CP(=O)(O)O)NC(=O)c2cc(N3CC[C@H](OC)C3)nc(-c3ccccc3)n2)CC1 [selatogrel, 4‐((R)‐2‐{[6‐((S)‐3‐Methoxypyrrolidin‐1‐yl)‐2‐phenylpyrimidine‐4‐carbonyl]amino}‐ 3‐phosphonopropionyl)piperazine‐1‐carboxylic Acid Butyl Ester]
Substrate of MRP2 [1]: substrate
Time to reversal of pharmacodynamic effect [2]: ≤ 24 h
Exposure dose proportionality ([3]; dose range 1–32 mg): dose‐proportional exposure
Safety and tolerability in single-ascending dose study ([3]; dose range 1–32 mg): safe and well‐tolerated
Time of absorption after s.c. administration ([3]; s.c.): 30 to 45 min
elimination half-life ([3]; s.c.): 2 to 9 h
Substrate of OATP1B3 [5]: substrate
Route of elimination [6]: mainly eliminated unchanged via the biliary route
transcellular permeability [7]: 0.2 10^−6 cm/seconds
Substrate of OATP1B1 [8]: substrate
Plasma protein binding [9]: highly bound to plasma proteins
Intensity of AEs ([10]; both treatment periods): mild
Serious adverse events or AEs leading to discontinuation ([10]; both treatment periods): No serious adverse events or AEs leading to study discontinuation
Overall safety and tolerability ([10]; selatogrel 4 mg s.c. after rifampin or matching placebo): safe and well‐tolerated
Number of AEs reported ([10]; selatogrel 4 mg s.c. with 600 mg rifampin i.v. (treatment B)): 17
Number of AEs reported ([10]; selatogrel 4 mg s.c. with placebo (treatment A)): 8
Number of AEs considered related to study treatment ([10]; treatment period A (placebo + selatogrel)): 1

SMILES: CO[C@H]1/C=C/O[C@@]2(C)Oc3c(C)c(O)c4c(O)c(c(/C=N/N5CCN(C)CC5)c(O)c4c3C2=O)NC(=O)/C(C)=C\C=C\[C@H](C)[C@H](O)[C@@H](C)[C@@H](O)[C@@H](C)[C@H](OC(C)=O)[C@@H]1C [rifampin]
Inhibition of OATP1B3 [11]: potent inhibitor
Inhibition of OATP1B1 [12]: potent inhibitor
Inhibition of OATP2B1 [13]: not a potent inhibitor
